Data set [1] has as its system Mus musculus. Put plainly: Antidiabetic activity in glucose-treated C57BL/J6 db/db mouse assessed as reduction of glucose AUC at 30 to 100 mg/kg, po administered for 2 weeks preincubated for 30 mins followed by glucose challenge measured after 30 to 180 mins by oral glucose tolerance test relative to control. More on the design: scale not given: the % may be the effect or the level left. It is filed as functional. A digest of the protocol: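 Oral glucose tolerance test. Mice: eight-week-old male C57BL/6 or ten-week-old male C57BLKS/J db/db, fasted overnight with water. Compound or 0.5% methylcellulose vehicle given orally, then an oral 2 g/kg glucose challenge 30 min later. Tail-tip blood glucose was read just before and at 30, 60, 90, 120 and 180 min. AUC was calculated from the time–glucose curve; n = 6.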

Data set [2] concerns Salmonella typhimurium. In words: Genotoxicity in Salmonella typhimurium TA100 assessed as increase in number of revertants at 1.5 to 5000 ug/plate by Ames test in absence of S9 fraction. In kind it is toxicity, organism-based. The conditions noted are these: salmonella enterica subsp. enterica serovar typhimurium. In a few lines: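 Ames reverse mutation test by direct plate incorporation in S. typhimurium TA98 and TA100, with or without Aroclor 1254-induced rat liver S9 mix. Compound in DMSO at 1.5–5000 µg/plate, plated in top agar, incubated 37 °C for about 50 h, then revertant colonies counted. Plates were checked for precipitation and cytotoxicity. A positive was a reproducible, dose-related increase in revertants of more than 2-fold.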

The subject of data set [3] is Hepatocyte. In words: Induction of 2-Deoxy-D-[3H]-glucose uptake in rat Hepatocytes using 5.5 mM glucose after 4 hrs by liquid scintillation counting. It is filed as functional. In a few lines:
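Rat primary hepatocytes, isolated by collagenase liver perfusion, viability over 85%. Cells attached 36 h on collagen I in MEM with 10% FBS, then serum-starved 12 h. Incubated 4 h in serum-free MEM with 5.5 mM glucose and 2-deoxy-D-[3H]-glucose, with or without compound. Washed in ice-cold PBS, lysed in 0.1 N NaOH, scintillation counted, expressed as % increase over control.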

A short description of data set [4]: Tmax in female Sprague-Dawley rat at 250 mg/kg, po measured on day 14. In kind it is ADME, organism-based. More on the design: dose 250 mg/kg, route oral. Conditions: in vivo; call rule not given here. In a few lines: (§1)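 Sprague–Dawley rats of both sexes, 5 weeks old at arrival, received daily oral gavage at 0, 250, 500 or 1000 mg/kg/day for 14 days. Vehicle was 0.5% methylcellulose at 10 mL/kg. Toxicokinetics were taken on Day 1 and Day 14. Necropsy was by Day 15. Testis was fixed in modified Davidson's fixative, paraffin-sectioned and H&E-stained, with histopathology on control and high-dose groups only.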

Data set [5] can be described thus: Cmax in female Sprague-Dawley rat at 250 mg/kg, po measured on day 1. It is filed as ADME, organism-based. The arrangement: dose 250 mg/kg, route oral. Conditions: in vivo. In a few lines:
(§2)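 Sprague–Dawley rats, 5 weeks old at arrival, both sexes. Given the compound by oral gavage once daily for 14 days at 0, 250, 500 or 1000 mg/kg/day, with 0.5% methylcellulose as vehicle. Toxicokinetic parameters were determined on Day 1 and Day 14.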

Data set [6] can be described thus: Increase in 11 mM glucose-stimulated insulin secretion in Sprague-Dawley rat Pancreatic islet measured for 1 hr by ELISA. It is filed as functional. A digest of the protocol: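 Islets isolated from male Sprague–Dawley rat pancreas, five per well. Islets were pre-incubated 30 min in HEPES-buffered Krebs–Ringer buffer (pH 7.4) with low glucose, then moved to the same buffer with glucose (11 mM) plus test compound. Static incubation ran at 37 °C in a shaking waterbath under 5% CO₂. Buffer was sampled at 1 h, insulin measured by ELISA, and reported as % increase versus control.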

For data set [7], the target named is T1, Cytochrome P450 2C8 (Homo sapiens, UniProt P10632).
T1 sequence (P10632 whole entry): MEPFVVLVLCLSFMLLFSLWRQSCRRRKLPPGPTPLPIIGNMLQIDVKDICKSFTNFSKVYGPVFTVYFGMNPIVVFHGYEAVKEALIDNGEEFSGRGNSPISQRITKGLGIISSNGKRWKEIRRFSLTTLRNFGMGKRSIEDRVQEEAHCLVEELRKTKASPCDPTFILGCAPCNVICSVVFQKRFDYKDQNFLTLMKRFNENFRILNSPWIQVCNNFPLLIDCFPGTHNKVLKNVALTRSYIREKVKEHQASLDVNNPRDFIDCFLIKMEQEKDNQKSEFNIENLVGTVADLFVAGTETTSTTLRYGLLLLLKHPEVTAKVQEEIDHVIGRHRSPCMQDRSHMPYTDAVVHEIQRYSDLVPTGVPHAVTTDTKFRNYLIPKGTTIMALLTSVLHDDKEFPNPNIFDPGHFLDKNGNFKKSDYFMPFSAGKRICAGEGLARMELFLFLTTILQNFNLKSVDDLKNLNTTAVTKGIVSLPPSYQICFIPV
Put plainly: Inhibition of CYP2C8 in human liver microsomes. In kind it is ADME. A digest of the protocol: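 Pooled human liver microsomes at 0.25 mg/mL, each with a CYP-selective substrate and test compound up to 25 µM, preincubated at 37 °C. It is stopped on ice with ice-cold acetonitrile and centrifuged, and the supernatant is analysed by LC–MS/MS.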
(In general: Microsomes from liver hold many membrane-bound enzymes, among them those of drug oxidation.)

The nature of data set [8]: Tmax in male Sprague-Dawley rat at 250 mg/kg, po measured on day 14. In kind it is ADME, organism-based. The arrangement: dose 250 mg/kg, route oral. The conditions noted are these: in vivo. In a few lines:
as §1

Data set [9] relates to Canis familiaris. Put plainly: Toxicity in Beagle dog assessed as testicular effect administered repeated dose level of 1000 mg/kg/day, po administered on days 3, 6 and 8 by hematoxylin and eosin staining-based microscopy. Conditions: in vivo. The arrangement: route oral. In kind it is organism-based, Canis lupus familiaris. In a few lines: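 Dogs received escalating oral doses of 100, 300 and 1000 mg/kg/day over 8 days (Days 3, 6 and 8 for each dose). Vehicle was 0.5% methylcellulose at 5 mL/kg. Two animals were necropsied at termination, and testes were fixed in modified Davidson's fixative, paraffin-embedded, H&E-stained and examined microscopically.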

Data set [10] is described as follows: Oral bioavailability in ICR mouse at 10 mg/kg. It is filed as ADME, organism-based. Conditions: in vivo. A digest of the protocol:
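Male ICR mice and 7-week-old SD rats received a 3 mg/kg iv bolus or a 10 mg/kg oral gavage dose. Plasma was precipitated with 2 volumes of acetonitrile and analysed by HPLC. Parameters came from noncompartmental analysis.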

Data set [11] is described as follows: Tmax in male Sprague-Dawley rat at 500 mg/kg, po measured on day 14. The arrangement: dose 500 mg/kg, route oral. It is filed as ADME, organism-based. The conditions noted are these: in vivo. In a few lines:
as §1

A short description of data set [12]: Cmax in male Sprague-Dawley rat at 500 mg/kg, po measured on day 1. In kind it is ADME, organism-based. The arrangement: dose 500 mg/kg, route oral. Conditions: in vivo. A digest of the protocol:
as §2

The nature of data set [13]: AUC (0 to t) in male Sprague-Dawley rat at 500 mg/kg, po measured on day 14. It is filed as ADME, organism-based. More on the design: dose 500 mg/kg, route oral. The conditions noted are these: plasma. A digest of the protocol:
as §2

A short description of data set [14]: Aqueous solubility of the compound in phosphate buffer at pH 7.4. In kind it is physicochemical.

The structures appear in SMILES notation. In brackets after ≈: the same amount, converted by molar mass.

By Tmax is commonly meant the time from dosing to the highest level. A word on the Cmax: it is the peak of the concentration-time curve. By bioavailability is commonly meant dose-corrected exposure relative to a reference, in per cent. What is called AUC(0-t) is exposure summed from dosing to a finite time, without extrapolation to infinity. The solubility is how much of the substance goes into solution per volume. `COCCOCn1ccc(NC(=O)c2cc(Oc3ccc(S(C)(=O)=O)cc3)cc(-c3ncccc3C)c2)n1`: the Activity was 39.8% in [1], “Non-toxic” in data set [2] and “Non-toxic” in data set [9]. The “fold change (FC)” value was determined as 2.23 in data set [3] and 3 in data set [6]. Besides, the time of peak concentration (Tmax) in data set [4] is 1.3 h; in data set [8], 3 h; in [11], 3 h. Moreover, the highest concentration (Cmax) was 3450 ng/mL in data set [5] and 4100 ng/mL in [12]. For the same molecule, the “inhibition (INH)” value in [7] is reported as “Not Active”. In data set [10], this molecule displayed a bioavailability of 24%. Besides, the exposure AUC(0-t) in data set [13] is 13600 ng·h/mL. For the same molecule, the solubility in data set [14] was 122 µM (≈ 65.5 µg/mL).

The record behind these values is ChEMBL document CHEMBL3232870, “Discovery of 3-(4-methanesulfonylphenoxy)-N-[1-(2-methoxy-ethoxymethyl)-1H-pyrazol-3-yl]-5-(3-methylpyridin-2-yl)-benzamide as a novel glucokinase activator (GKA) for the treatment of type 2 diabetes mellitus” (Bioorg Med Chem, 2014).
